# Experimental data published in ChEMBL document CHEMBL3124818, “Synthesis and antimicrobial evaluation of amide derivatives of benzodifuran-2-carboxylic acid” (2014).
# Experiments:
# Format in all cases: functional
# Candida albicans = assay: Antifungal activity against Candida albicans by broth dilution method
# In short: (§1)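 Broth dilution screen. Compounds tested at 40 μg to 600 μg. MIC was read as the lowest concentration preventing visible growth. Solvent controls were included. Ciprofloxacin (antibacterial) and fluconazole (antifungal) were run under similar conditions as reference drugs.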
# Escherichia coli = assay: Antibacterial activity against Escherichia coli by broth dilution method; in short: as §1
# Pseudomonas aeruginosa = assay: Antibacterial activity against Pseudomonas aeruginosa by broth dilution method; in short: as §1
# Staphylococcus aureus = assay: Antibacterial activity against Staphylococcus aureus by broth dilution method; in short: as §1
# Bacillus subtilis = assay: Antibacterial activity against Bacillus subtilis by broth dilution method; in short: as §1
Structure (SMILES),MIC (Candida albicans) [µg/mL],MIC (Escherichia coli) [µg/mL],MIC (Pseudomonas aeruginosa) [µg/mL],MIC (Staphylococcus aureus) [µg/mL],MIC (Bacillus subtilis) [µg/mL]
Cc1ccc(NC(=O)c2oc3cc4occ(C)c4cc3c2C)cc1,≥ 600,≥ 600,≥ 600,200,200
Cc1coc2cc3oc(C(=O)Nc4ccc(C(=O)O)cc4)c(C)c3cc12,600,400,600,600,160
COc1ccc(NC(=O)c2oc3cc4occ(C)c4cc3c2C)cc1,≥ 600,≥ 600,≥ 600,160,400
Cc1coc2cc3oc(C(=O)Nc4ccc(O)cc4)c(C)c3cc12,≥ 600,600,≥ 600,600,200
Cc1coc2cc3oc(C(=O)Nc4ccc(Cl)cc4)c(C)c3cc12,≥ 600,200,≥ 600,400,200
Cc1coc2cc3oc(C(=O)Nc4ccccc4)c(C)c3cc12,600,600,600,600,400
Cc1coc2cc3oc(C(=O)N4CCOCC4)c(C)c3cc12,≥ 600,600,≥ 600,400,200
Cc1coc2cc3oc(C(=O)N4CCCC4)c(C)c3cc12,600,400,≥ 600,160,400
Cc1coc2cc3oc(C(=O)N4CCCCC4)c(C)c3cc12,≥ 600,600,≥ 600,400,200
CCN(CC)C(=O)c1oc2cc3occ(C)c3cc2c1C,600,400,600,160,400
Cc1coc2cc3oc(C(=O)N4CCc5ccccc5C4)c(C)c3cc12,600,≥ 600,≥ 600,400,160
O=C(O)c1cn(C2CC2)c2cc(N3CCNCC3)c(F)cc2c1=O [CIPROFLOXACIN],–,15,7.5,5,2
OC(Cn1cncn1)(Cn1cncn1)c1ccc(F)cc1F [FLUCONAZOLE],5,–,–,–,–
